# Measurements as given in ChEMBL document CHEMBL1146549, “Five new cassane diterpenes from Myrospermum frutescens with activity against Trypanosoma cruzi” (J Nat Prod, 2003).
# Tests used:
# Trypanosoma cruzi [1] = test: Antitrypanosomal activity against Trypanosoma cruzi epimastigotes after 3 days; type: functional, organism-based; conditions: 72 h
# Outline: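 Recombinant epimastigotes grown in LIT medium with 10% calf serum at 28 °C, seeded at 1 × 10^5/mL with test compounds. After 3 days, CPRG and Nonidet P-40 added as in the intracellular assay, OD 570 nm. Amphotericin B as positive control. IC50 derived as in the intracellular assay.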
# HFF = test: Cytotoxicity against HFF after 3 days by MTT assay; type: cell-based; conditions: Homo sapiens, 72 h
# Outline: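 Primary human foreskin fibroblasts adhered to 96-well plates, exposed to compounds, and viability assessed by MTT reduction after 3 days at 37 °C in CO2. IC50 derived as in the intracellular assay.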
# Trypanosoma cruzi [2] = test: Antitrypanosomal activity against Trypanosoma cruzi Tulahuen clone C4 trypomastigotes in HFF after 7 days by beta-galactosidase reporter gene assay; type: functional, organism-based; conditions: 168 h
# Outline: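 HFF seeded at 1 × 10^3/well in RPMI-1640 without phenol red plus 10% fetal calf serum, overnight. βGal-expressing trypomastigotes added at 1 × 10^3/well, overnight, then serial dilutions (final 50, 10, 2 µg/mL). DMSO ≤0.1% final; vehicle control. Read at 7 days post-infection: CPRG 100 µM, Nonidet P-40 0.1% final, 4-6 h at 37 °C, OD 570 nm. Duplicates, ≥3 experiments, SD.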
# [3] = Ratio of IC50 for HFF to IC50 for Trypanosoma cruzi Tulahuen clone C4 trypomastigotes
# [4] = Ratio of IC50 for HFF to IC50 for Trypanosoma cruzi epimastigotes
IC50 (Trypanosoma cruzi [1]) [µM],IC50 (Trypanosoma cruzi [2]) [µM],SMILES,IC50 (HFF) [µM],Ratio IC50 [3],Ratio IC50 [4]
59,,C=CC1=C(C)[C@@H]2C[C@@H](OC(C)=O)[C@H]3[C@](C)(COC(C)=O)CCC[C@]3(C)[C@H]2CC1,,,
104,,C=CC1=C(C)[C@@H]2CC[C@H]3[C@@](COC(C)=O)(C(=O)O)CCC[C@]3(C)[C@H]2CC1,,,
56,16.6,C=CC1=C(C)[C@@H]2C[C@@H](O)[C@H]3[C@](C)(CO)CCC[C@]3(C)[C@H]2CC1,148,9,
11.5,25.9,C=CC1=C(C)[C@@H]2C[C@@H](O)[C@H]3[C@](C)(COC(C)=O)CCC[C@]3(C)[C@H]2CC1,118,,10

# Further lines, the compound ahead of its results:
SMILES,IC50 (Trypanosoma cruzi [1]) [µM],IC50 (Trypanosoma cruzi [2]) [µM],IC50 (HFF) [µM],Ratio IC50 [3],Ratio IC50 [4]
C=CC1=C(C)[C@@H]2CC[C@H]3[C@](C)(CO)CCC[C@]3(C)[C@H]2CC1,48.6,17.4,149,9,
CC1CS(=O)(=O)CCN1/N=C/c1ccc([N+](=O)[O-])o1 (stereo not given) [NIFURTIMOX],,11,,,
C=C[C@@]1(O)CC[C@H]2[C@@H](C[C@@H](O)[C@H]3[C@](C)(COC(C)=O)CCC[C@]23C)C1=C,16.5,35.8,124,,
C[C@@H]1[C@H](O)[C@@H](C)/C=C/C=C/C=C/C=C/C=C/C=C/C=C/[C@H](O[C@@H]2O[C@H](C)[C@@H](O)[C@H](N)[C@@H]2O)C[C@@H]2O[C@](O)(C[C@@H](O)C[C@@H](O)[C@H](O)CC[C@@H](O)C[C@@H](O)CC(=O)O[C@H]1C)C[C@H](O)[C@H]2C(=O)O [AMPHOTERICIN B],1,,,,
C=CC1=C(C)[C@@H]2CC(=O)[C@H]3[C@](C)(CO)CCC[C@]3(C)[C@H]2CC1,36,,,,
